# Compound activity as filed in PubChem BioAssay.
# A selection: hits, their analogues and other compounds. The true share with any hit is near 3%.
# SENP6 block: SENP6 protease inhibition; Q9GZR1; Recombinant SENP6 catalytic domain, aminoluciferin luminescence; inhibition, % at 10 µM; actives 1.8% (n = 330,000); AID 2599;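 active = inhibition above about 50% at the single tested dose, limit read from the data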
# UBC13 polyUb: human UBC13 polyubiquitination inhibition; AID 485273; P61088; inhibition, % at 20 µM; actives 0.47% (n = 330,000); UBC13 polyubiquitin chain formation, TR-FRET; in the data active = inhibition above about 45%, passing the limit was not always enough
# Apaf1 inhib: human Apaf-1 inhibition | O14727 | actives 0.71% (n = 330,000) | AID 489030 | reconstituted apoptosome caspase-3 activity, DEVD-Rh110 fluorescence | inhibition, % at 20 µM; active = inhibition of at least 40% at 20 µM
#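 Material: reconstituted apoptosome with Apaf-1, cytochrome c, caspase-9, procaspase-3, dATP. Technique: Rh110 fluorescence intensity. Buffer or medium: pH 7.5 Hepes buffer with CHAPS, BSA, DTT. Times: 30 min plus 50 min, RT.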
# SENP7 block: inhibitors of human SENP7 protease. recombinant SENP7, Z-RLRGG-aminoluciferin luminescence, 40 min. inhibition, % at 5 µM. actives 1.5% (n = 330,000);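 active = inhibition above about 50% at the single test dose, limit read from the data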
# Target sequence (Q9BQF6 706-1050 limits assumed): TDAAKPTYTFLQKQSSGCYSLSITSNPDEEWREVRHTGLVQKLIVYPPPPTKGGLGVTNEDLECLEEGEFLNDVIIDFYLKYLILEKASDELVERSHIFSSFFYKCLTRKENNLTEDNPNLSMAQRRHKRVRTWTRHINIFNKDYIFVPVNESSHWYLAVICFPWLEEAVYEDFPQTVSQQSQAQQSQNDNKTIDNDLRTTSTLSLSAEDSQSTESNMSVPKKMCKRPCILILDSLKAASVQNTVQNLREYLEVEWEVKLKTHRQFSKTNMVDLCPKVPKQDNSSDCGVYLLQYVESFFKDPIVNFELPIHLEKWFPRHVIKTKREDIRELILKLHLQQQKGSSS
# SENP8 block-1: inhibitors of human SENP8 protease | inhibition, % at 20 µM | recombinant SENP8, Nedd8 substrate fluorescence | Q96LD8 | AID 602440 | actives 0.64% (n = 360,000); in the data active = inhibition mostly above about 40%, no sharp cut-off; inactive = mostly below about 27%
# Target sequence (Q96LD8 whole entry, looked up): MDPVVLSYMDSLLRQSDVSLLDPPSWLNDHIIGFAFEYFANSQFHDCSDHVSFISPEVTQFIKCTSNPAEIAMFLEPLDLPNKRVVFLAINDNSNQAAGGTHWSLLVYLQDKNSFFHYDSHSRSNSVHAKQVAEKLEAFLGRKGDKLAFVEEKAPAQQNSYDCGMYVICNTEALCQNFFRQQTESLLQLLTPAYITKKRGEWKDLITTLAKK
# SENP8 block-2: inhibitors of human SENP8 protease. Q96LD8. purified SENP8, Z-RLRGG-aminoluciferin cleavage, luminescence. inhibition, % at 10 µM. actives 1.2% (n = 330,000); in the data active = inhibition above about 50%
# Numbers stand for hits; . = inactive; / = no result shown.
SMILES,SENP6 block,UBC13 polyUb,Apaf1 inhib,SENP7 block,SENP8 block-1,SENP8 block-2
O=C(O)c1ccc(N=Nc2c(O)[nH]c3ccc(Br)cc23)cc1,57,.,.,62,.,69
COc1cccc(/C=N/Nc2ccc([N+](=O)[O-])cn2)c1O,90.5,.,.,97.8,.,83.5
O=C(Nc1ccccc1)O[C@@H]1C[C@H]2CCCC(=O)N3CC[C@@H](C1)[C@@H]23,/,/,/,/,.,/
COC(=O)c1cc2c(n1S(=O)(=O)c1ccc(C)cc1)C(=O)C(=O)c1[nH]cc(C(=O)OCc3ccccc3)c1-2,/,/,/,/,108.4,/
Cc1cc(C)cc(C(=O)Nc2ccc(N3CCCC3)cc2)c1,74.5,.,.,56.0,.,65.6
O=[N+]([O-])c1cccc(C2=NC(c3ccccc3)CO2)c1 (centres undefined),.,.,.,.,.,.
O=C(c1ccccc1Cl)N1CCN(C(=O)C2CCCO2)CC1 (centres undefined),.,.,.,.,.,.
Cc1cc(/C=C\c2ccc3cc(N(C)C)ccc3[n+]2C)c(C)n1-c1ccccc1,.,.,43.3,.,.,.
Cc1c(NC(=O)c2ccc(-c3ccccc3)cc2)cccc1C(=O)O,99,.,.,96,.,93
COc1ccc(O[C@H]2C=C[C@@H](c3ccccc3)O[C@@H]2CO/N=C(\C)CCN2CCc3nc(-c4ccccc4)c(-c4ccccc4)cc3C2)cc1,.,.,47.5,.,/,.
CCCN1CCCc2cc(CN)ccc21,.,.,83.9,.,.,.
COc1ccc2oc(=O)c(C(=O)Nc3cccc(C)c3)cc2c1,.,.,.,.,.,.
O=C1C(Cl)=C(NCCCN2CCOCC2)C(=O)c2ccccc21,/,/,/,/,64,/
Cc1ccc(NC(=O)c2cnn(-c3ccccc3)c2C)c(C)c1,.,.,.,.,.,.
COc1cc(OC)cc(C(=O)NNC(=O)CN2C(=O)NC(C)(c3ccccc3)C2=O)c1 (centres undefined),.,.,.,.,.,.
COc1ccc(C)cc1S(=O)(=O)N1CCCC(C(=O)NCc2ccccn2)C1 (centres undefined),.,.,.,.,.,.
Cc1cccc(N/N=C(\C#N)S(=O)(=O)C(C)(C)C)c1,/,/,/,/,.,/
C=CCn1c(O)c(N=Nc2ccccc2[N+](=O)[O-])c2ccccc21,/,/,/,/,46.5,/
Cc1ccc2nc(SCC(=O)Nc3cc(C)on3)c(C)cc2c1,.,.,.,.,.,.
CN1CCN(c2ccc(NC(=O)c3ccc(Br)o3)cc2)CC1,57,.,.,.,.,.
COc1cccc(/C=N/NC(=O)c2cnn(-c3ccccc3)c2N)c1,83.4,.,.,80.9,.,71.4
CCc1ccc(Nc2nnc(SCC(=O)NCCN3C(=O)CSC3=O)s2)cc1,51.6,.,.,.,.,.
Cc1noc(C)c1C(=O)Nc1nc2ccccc2s1,96.6,.,.,97.8,.,93.6
COC(=O)c1ccc(N=Nc2c(C)[nH]n(-c3ccccc3)c2=O)cc1,.,.,.,.,.,.
O=C(Nc1cccc(-c2ccc(N3CCOCC3)nn2)c1)c1ccccc1Cl,.,.,.,.,.,.
SMILES,SENP6 block,UBC13 polyUb,Apaf1 inhib,SENP7 block,SENP8 block-1,SENP8 block-2
Oc1csc(Cc2nc(-c3ccc4ccccc4c3)cs2)n1,.,.,.,66,.,.
COc1ccc(S(=O)(=O)N2CCOCC2)cc1NC(=O)COC(=O)c1ccc(C)s1,.,.,.,.,.,.
CCc1ccc(OCc2n[nH]c(=S)n2C(C)CCCC(C)C)cc1 (centres undefined),.,.,.,.,.,.
COc1ccc(N/N=C(\C=N\O)C(=O)c2ccc(OC)cc2)cc1,.,.,.,.,44,.
O=C(Nc1nc2cc3c(cc2s1)OCCO3)C1CCCCC1,.,.,.,.,.,.
COc1ccccc1NC(=O)C1CC(O)CN1C(=O)Oc1ccccc1 (centres undefined),.,.,.,.,.,.
C[C@@H]1CN([C@@H](C)CO)C(=O)CCCn2nncc2CO[C@H]1CN(C)C(=O)C1CCCCC1,/,/,/,/,.,/
FC(F)(F)c1ccccc1-c1nc(-c2ccncc2)no1,.,.,.,.,.,.
O=Cc1cc(N=Nc2cccc(C(=O)O)c2)ccc1O,94.8,.,.,97.6,.,96.6
C=CCN(c1ccccc1)S(=O)(=O)c1ccc2c(c1)N(C(C)=O)CCO2,.,.,.,.,.,.
O=C(NCc1ccccn1)C1CCCN(S(=O)(=O)c2cc(Cl)ccc2Cl)C1 (centres undefined),/,/,/,/,43,/
Cn1c(=NC(=O)C(C)(C)C)sc2cccc(F)c21,.,.,.,.,.,.
O=c1ccc(N=Nc2ccccc2)ccc1O,/,/,/,/,42.6,/
CCN(CC)c1ccc(/C=c2/sc3nnc(-c4ccccc4C)n3c2=O)cc1,.,.,.,.,.,.
CCOc1ccc(S(=O)(=O)Nc2cc(SCC(=O)O)c(O)c3ccccc23)cc1,/,/,/,/,45.5,/
CN1CCC(C)(C(=O)Nc2cccc(Oc3ccccc3)c2)C1 (centres undefined),/,/,/,/,.,/
CCSCCC(NC1=CC(=O)CC(C)(C)C1)C(=O)O (centres undefined),.,.,48.7,.,.,.
CC(=O)Oc1ccc2c(=O)c(-c3ccccc3)coc2c1,.,.,.,58.8,.,.
CCc1ccc(CN(C)C(=O)C2CCC(=O)N(Cc3ccccn3)C2)cc1 (centres undefined),.,.,.,.,.,.
C/C(=C\c1ccccc1)C1Nc2cccc3cccc(c23)N1,.,.,41,.,/,.
CCOc1cccc(C(c2c(C)n(C)n(-c3ccccc3)c2=O)c2c(C)n(C)n(-c3ccccc3)c2=O)c1OC,.,.,.,.,.,.
COc1ccccc1NC(=O)CON=C(N)CC(=O)NC1CCCCC1,.,.,.,.,.,.
CN(C)c1ccc(NC2=C(Cl)C(=O)c3ccccc3C2=O)cc1,.,.,43,.,43,.
